Measurements published in ChEMBL document CHEMBL1152267, “Peptides based on CcdB protein as novel inhibitors of bacterial topoisomerases” (Bioorg Med Chem Lett, 2008).
The source made the active and inactive calls. The calls are words filed in the database; no cut-off is given here.

Experiments:
Escherichia coli [1] = assay: Inhibition of Escherichia coli DNA-gyrase assessed as DNA supercoiling activity
Outline: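 Peptide titrated into a fixed amount of enzyme and DNA. Gyrase at 3.4 nM with relaxed DNA substrate (500 ng), 37 °C for 1 h, which fully negatively supercoils the substrate without inhibitor. Value is IC100, the lowest peptide concentration giving complete inhibition of supercoiling.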

Escherichia coli [2] = assay: Inhibition of Escherichia coli topoisomerase 4 assessed as DNA relaxation activity
Outline: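 ATP-dependent relaxation assay. Topo IV at 5 nM with supercoiled DNA (400 ng) at 37 °C, with peptide titrated at fixed enzyme and DNA. Value is IC100, the minimum concentration completely inhibiting relaxation.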

| IC100 (Escherichia coli [1]) | IC100 (Escherichia coli [2]) | SMILES | Activity (Escherichia coli [1]) | Activity (Escherichia coli [2]) |
| --- | --- | --- | --- | --- |
| 60 µM | 15 µM | CC[C@H](C)[C@H](NC(=O)CNC(=O)[C@H](Cc1c[nH]c2ccccc12)NC(=O)[C@H](Cc1ccccc1)NC(=O)[C@H](CCSC)NC(=O)[C@H](CC(C)C)NC(=O)[C@H](CC(N)=O)NC(=O)[C@@H](NC(=O)[C@H](C)NC(=O)[C@H](CC(N)=O)NC(=O)[C@H](CCCCN)NC(=O)[C@@H](NC(=O)[C@H](CC(=O)O)NC(=O)[C@H](CC(N)=O)NC(=O)[C@H](CCC(=O)O)NC(=O)[C@H](CCCNC(=N)N)NC(=O)[C@H](Cc1cnc[nH]1)NC(=O)[C@@H](N)CO)[C@@H](C)CC)[C@@H](C)CC)C(=O)O | – | – |
| 10 µM | 5 µM | CC[C@H](C)[C@H](NC(=O)CNC(=O)[C@H](Cc1c[nH]c2ccccc12)NC(=O)[C@H](Cc1ccccc1)NC(=O)[C@H](CCSC)NC(=O)[C@H](CC(C)C)NC(=O)[C@H](CC(N)=O)NC(=O)[C@@H](NC(=O)[C@H](C)NC(=O)[C@H](CC(N)=O)NC(=O)[C@H](CCCCN)NC(=O)[C@@H](NC(=O)[C@H](CC(=O)O)NC(=O)[C@H](CC(N)=O)NC(=O)[C@H](CCC(=O)O)NC(=O)[C@H](CCCNC(=N)N)NC(=O)[C@H](Cc1cnc[nH]1)NC(=O)[C@H](CO)NC(=O)CCCCCNC(=O)[C@H](CC(C)C)NC(=O)[C@H](CCC(=O)O)NC(=O)[C@H](CCCNC(=N)N)NC(=O)[C@H](CO)NC(=O)[C@@H](NC(=O)[C@H](CCCCN)NC(=O)[C@H](CC(=O)O)NC(=O)[C@H](CO)NC(=O)[C@H](CC(C)C)NC(=O)[C@H](CC(C)C)NC(=O)[C@H](CCCNC(=N)N)NC(=O)CCCCCNC(=O)[C@H](CCCCN)NC(=O)[C@H](Cc1ccc(O)cc1)NC(=O)[C@@H](NC(=O)[C@H](Cc1ccc(O)cc1)NC(=O)[C@@H](NC(=O)[C@H](CCCCN)NC(=O)[C@H](Cc1ccccc1)NC(=O)[C@H](CCC(N)=O)NC(=O)[C@@H](N)CCSC)C(C)C)[C@@H](C)O)C(C)C)[C@@H](C)CC)[C@@H](C)CC)C(=O)O | – | – |
| – | 5 µM | CC[C@H](C)[C@H](NC(=O)[C@H](CCC(=O)O)NC(=O)[C@H](Cc1c[nH]c2ccccc12)NC(=O)[C@H](Cc1ccccc1)NC(=O)[C@H](CCSC)NC(=O)[C@H](CC(C)C)NC(=O)[C@H](CC(N)=O)NC(=O)[C@@H](NC(=O)[C@H](C)NC(=O)[C@H](CC(N)=O)NC(=O)[C@H](CCCCN)NC(=O)[C@@H](NC(=O)[C@H](CC(=O)O)NC(=O)[C@H](CC(N)=O)NC(=O)[C@H](CCC(=O)O)NC(=O)[C@H](CCCNC(=N)N)NC(=O)[C@H](Cc1cnc[nH]1)NC(=O)[C@H](CO)NC(=O)CCCCCNC(=O)[C@H](CC(C)C)NC(=O)[C@H](CCC(=O)O)NC(=O)[C@H](CCCNC(=N)N)NC(=O)[C@H](CO)NC(=O)[C@@H](NC(=O)[C@H](CCCCN)NC(=O)[C@H](CC(=O)O)NC(=O)[C@H](CO)NC(=O)[C@H](CC(C)C)NC(=O)[C@H](CC(C)C)NC(=O)[C@H](CCCNC(=N)N)NC(=O)CCCCCNC(=O)[C@H](CCCCN)NC(=O)[C@H](Cc1ccc(O)cc1)NC(=O)[C@@H](NC(=O)[C@H](Cc1ccc(O)cc1)NC(=O)[C@@H](NC(=O)[C@H](CCCCN)NC(=O)[C@H](Cc1ccccc1)NC(=O)[C@H](CCC(N)=O)NC(=O)[C@@H](N)CCSC)C(C)C)[C@@H](C)O)C(C)C)[C@@H](C)CC)[C@@H](C)CC)C(=O)O | inactive | – |
| 40 µM | 15 µM | CC[C@H](C)[C@H](NC(=O)CNC(=O)[C@H](Cc1c[nH]c2ccccc12)NC(=O)[C@H](Cc1ccccc1)NC(=O)[C@H](CCSC)NC(=O)[C@H](CC(C)C)NC(=O)[C@H](CC(N)=O)NC(=O)[C@@H](NC(=O)[C@H](C)NC(=O)[C@H](CC(N)=O)NC(=O)[C@H](CCCCN)NC(=O)[C@@H](NC(=O)[C@H](CC(=O)O)NC(=O)[C@H](CC(N)=O)NC(=O)[C@H](CCC(=O)O)NC(=O)[C@H](CCCNC(=N)N)NC(=O)[C@H](Cc1cnc[nH]1)NC(=O)[C@H](CO)NC(=O)CCCCCNC(=O)[C@H](CCCCN)NC(=O)[C@H](Cc1ccc(O)cc1)NC(=O)[C@@H](NC(=O)[C@H](Cc1ccc(O)cc1)NC(=O)[C@@H](NC(=O)[C@H](CCCCN)NC(=O)[C@H](Cc1ccccc1)NC(=O)[C@H](CCC(N)=O)NC(=O)[C@@H](N)CCSC)C(C)C)[C@@H](C)O)[C@@H](C)CC)[C@@H](C)CC)C(=O)O | – | – |
| – | – | CC[C@H](C)[C@H](NC(=O)CNC(=O)[C@H](Cc1c[nH]c2ccccc12)NC(=O)[C@H](Cc1ccccc1)NC(=O)[C@H](CCSC)NC(=O)[C@H](CC(C)C)NC(=O)[C@H](CC(N)=O)NC(=O)[C@@H](NC(=O)[C@H](C)NC(=O)[C@H](CC(N)=O)NC(=O)[C@H](CCCCN)NC(=O)[C@@H](NC(=O)[C@H](CC(=O)O)NC(=O)[C@H](CC(N)=O)NC(=O)[C@H](CCC(=O)O)NC(=O)[C@H](CCCNC(=N)N)NC(=O)[C@H](Cc1cnc[nH]1)NC(=O)[C@H](CO)NC(=O)[C@H](CC(C)C)NC(=O)[C@H](CC(=O)O)NC(=O)[C@H](C)NC(=O)[C@@H](NC(=O)[C@H](CCC(=O)O)NC(=O)[C@H](CCC(=O)O)NC(=O)CNC(=O)[C@@H](NC(=O)[C@@H](NC(=O)[C@H](CO)NC(=O)[C@@H](NC(=O)[C@@H]1CCCN1C(=O)[C@@H](NC(=O)[C@H](CO)NC(=O)[C@H](C)NC(=O)[C@@H](N)CCSC)C(C)C)C(C)C)C(C)C)[C@@H](C)CC)C(C)C)[C@@H](C)CC)[C@@H](C)CC)C(=O)O | inactive | inactive |
